Like-named read-outs stand apart in the source and are kept apart here.
Columns and labels:
Format in all cases: biochemical
[1] = target: T1, FLuc (Photinus pyralis luciferase) (Photinus pyralis, UniProt P08659); assay: luminescence inhibition, 1536-well CRC
Outline: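 Purified wild-type Photinus pyralis luciferase in 1536-well format, with 10 μM D-luciferin and 10 μM ATP as substrates. Luminescence is read across a concentration titration of test compound. IC50 comes from the fitted concentration-response curve and is given as mean ±SD of at least 4 determinations.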

[2] = target: T2, VLuc (Vibrio fischeri luciferase) (Aliivibrio fischeri, UniProt P19907); assay: luminescence inhibition, 1536-well CRC, FMN reductase-coupled; conditions: read-out: VLuc; 0.1 M sodium phosphate pH 7.0, 0.005% decanal, 0.1 mM NADH, 2 μM FMN, 0.1% BSA; partially purified enzyme
T2 sequence (P19907 1-354): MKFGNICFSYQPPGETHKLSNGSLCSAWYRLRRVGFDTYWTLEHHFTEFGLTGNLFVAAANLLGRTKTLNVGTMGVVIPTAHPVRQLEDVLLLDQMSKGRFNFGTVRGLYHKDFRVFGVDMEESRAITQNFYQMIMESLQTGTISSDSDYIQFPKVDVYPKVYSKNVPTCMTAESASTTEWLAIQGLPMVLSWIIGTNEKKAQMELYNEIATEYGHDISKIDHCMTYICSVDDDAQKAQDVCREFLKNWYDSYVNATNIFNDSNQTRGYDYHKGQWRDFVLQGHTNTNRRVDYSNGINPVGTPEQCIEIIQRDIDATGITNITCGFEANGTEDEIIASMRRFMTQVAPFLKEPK
T2 sequence (P19908 1-326 partner): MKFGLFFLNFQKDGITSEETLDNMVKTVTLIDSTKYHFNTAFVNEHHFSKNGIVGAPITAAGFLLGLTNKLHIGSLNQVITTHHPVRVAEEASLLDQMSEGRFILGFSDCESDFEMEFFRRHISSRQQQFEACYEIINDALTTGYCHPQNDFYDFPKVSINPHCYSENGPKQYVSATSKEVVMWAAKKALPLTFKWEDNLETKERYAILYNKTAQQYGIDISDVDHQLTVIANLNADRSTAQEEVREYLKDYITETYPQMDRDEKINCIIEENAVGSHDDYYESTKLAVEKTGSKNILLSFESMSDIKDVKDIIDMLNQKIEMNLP

[3] = target: T3, LmLuc (Luciola mingrelica luciferase) (Luciola mingrelica, UniProt Q26304); assay: luminescence inhibition, 1536-well CRC
T3 sequence (Q26304 1-548): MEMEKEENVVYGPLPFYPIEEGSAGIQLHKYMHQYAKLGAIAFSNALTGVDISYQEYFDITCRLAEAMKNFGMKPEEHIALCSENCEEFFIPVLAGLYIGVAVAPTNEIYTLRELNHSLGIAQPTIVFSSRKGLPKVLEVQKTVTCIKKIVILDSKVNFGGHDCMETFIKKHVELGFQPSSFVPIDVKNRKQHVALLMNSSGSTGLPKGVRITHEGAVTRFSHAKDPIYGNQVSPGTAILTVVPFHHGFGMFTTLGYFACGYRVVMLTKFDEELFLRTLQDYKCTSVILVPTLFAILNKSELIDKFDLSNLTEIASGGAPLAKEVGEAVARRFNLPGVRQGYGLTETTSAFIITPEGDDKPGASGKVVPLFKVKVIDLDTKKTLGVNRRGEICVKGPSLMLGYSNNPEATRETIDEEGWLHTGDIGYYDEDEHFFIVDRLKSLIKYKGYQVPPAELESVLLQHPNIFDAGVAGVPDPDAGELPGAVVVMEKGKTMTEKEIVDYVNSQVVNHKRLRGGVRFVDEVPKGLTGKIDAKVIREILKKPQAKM
Outline: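 Luciola mingrelica luciferase at 5 nM final in 1536-well format, run by the same protocol as the Photinus enzyme with 10 μM D-luciferin and 10 μM ATP. Luminescence is read over a test-compound titration. IC50 comes from curve fitting and is given as mean ±SD of at least 4 determinations.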

[4] = target: T4, RLuc (Renilla reniformis luciferase) (Renilla reniformis, UniProt P27652); assay: luminescence inhibition, 1536-well CRC; conditions: read-out: % inhibition at 57 μM (inactive)
T4 sequence (P27652 1-311): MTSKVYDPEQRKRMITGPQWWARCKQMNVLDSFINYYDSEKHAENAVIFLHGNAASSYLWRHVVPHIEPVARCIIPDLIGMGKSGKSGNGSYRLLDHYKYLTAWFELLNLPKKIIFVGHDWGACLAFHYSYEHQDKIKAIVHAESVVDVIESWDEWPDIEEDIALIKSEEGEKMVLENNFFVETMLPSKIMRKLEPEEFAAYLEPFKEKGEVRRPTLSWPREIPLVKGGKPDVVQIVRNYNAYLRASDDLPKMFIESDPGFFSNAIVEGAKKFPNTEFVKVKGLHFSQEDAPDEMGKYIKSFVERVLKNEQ

[5] = target: T4, RLuc (Renilla reniformis luciferase); assay: luminescence inhibition, 1536-well CRC
Outline: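 Renilla reniformis luciferase in 1536-well format with 5 μM coelenterazine as substrate. Luminescence is measured over a test-compound concentration series. IC50 is taken from the fitted concentration-response curve and given as mean ±SD of at least 4 determinations.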

[6] = target: T3, LmLuc (Luciola mingrelica luciferase); assay: luminescence inhibition, 1536-well CRC; conditions: read-out: % inhibition at 57 μM (inactive)
[7] = target: T1, FLuc (Photinus pyralis luciferase); assay: luminescence inhibition, 1536-well CRC; conditions: read-out: % inhibition at 57 μM (inactive)
[8] = read-out: LmLuc, 10 μM D-luciferin and ATP, 5 nM enzyme
[9] = read-out: FLuc, 10 μM D-luciferin and ATP

T1 sequence (P08659 whole entry): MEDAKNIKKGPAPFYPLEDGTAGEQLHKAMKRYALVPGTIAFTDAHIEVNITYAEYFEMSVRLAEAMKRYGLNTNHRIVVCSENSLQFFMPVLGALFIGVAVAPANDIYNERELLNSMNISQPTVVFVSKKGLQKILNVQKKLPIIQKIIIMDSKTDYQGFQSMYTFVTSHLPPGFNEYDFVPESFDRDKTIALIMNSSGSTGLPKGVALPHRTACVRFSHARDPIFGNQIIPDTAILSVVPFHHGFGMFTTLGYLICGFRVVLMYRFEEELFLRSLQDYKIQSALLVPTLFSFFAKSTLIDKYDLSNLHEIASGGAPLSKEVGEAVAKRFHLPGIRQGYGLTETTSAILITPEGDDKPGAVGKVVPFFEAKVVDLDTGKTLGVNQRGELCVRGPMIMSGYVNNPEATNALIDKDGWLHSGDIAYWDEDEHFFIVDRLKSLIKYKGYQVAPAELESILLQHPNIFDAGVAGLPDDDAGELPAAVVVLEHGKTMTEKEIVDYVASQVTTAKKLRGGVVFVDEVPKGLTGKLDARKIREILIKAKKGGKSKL

| Compound | IC50 [2] [µM] | IC50 [3, 8] [µM] | IC50 [1, 9] [µM] | also measured |
| --- | --- | --- | --- | --- |
| O=C1O/C(=C\c2ccc(O)cc2)C(O)=C1c1ccc(O)cc1 [compound 1, aspulvinone E] | > 57 |  |  | IC50 [1]: 1.4 ± 1.6 µM; IC50 [3]: 3.6 ± 1.1 µM; inhibition at 57 µM [4]: < 20% |
| CC(C)(O)[C@H]1Cc2cc(/C=C3\OC(=O)C(c4ccc5c(c4)C[C@H](C(C)(C)O)O5)=C3O)ccc2O1 [compound 5, aspulvinone J-CR] | 6.5 ± 3.3 | 0.1 ± 0.03 |  | IC50 ([5]; read-out: RLuc, 5 μM coelenterazine): > 57 µM |
| COC(=O)[C@@]1(Cc2ccc(O)c(CC=C(C)C)c2)OC(=O)C(O)=C1c1ccc(O)cc1 [compound 10, butyrolactone I] |  |  |  | inhibition at 57 µM [6]: < 20%; IC50 [5]: > 57 µM; inhibition at 57 µM [7]: < 20% |
| COC(=O)[C@]1(Cc2ccc(O)c(CC3OC3(C)C)c2)OC(=O)C(O)=C1c1ccc(O)cc1 (stereo partly drawn) [compound 11, butyrolactone III] |  |  |  | inhibition at 57 µM [6]: < 20%; inhibition at 57 µM [4]: < 20%; inhibition at 57 µM [7]: < 20% |
| aspulvinone F [compound 2] |  | 2.5 ± 0.5 | 3.6 ± 1.5 | IC50 ([5]; read-out: Ultra, 5 μM coelenterazine): > 57 µM |
| aspulvinone I-CR [compound 4] | 12 ± 2.3 | 0.5 ± 0.2 | 0.72 ± 0.4 |  |

Further lines, with some results ahead:

| IC50 [2] [µM] | IC50 [3, 8] [µM] | IC50 [1, 9] [µM] | Compound | also measured |
| --- | --- | --- | --- | --- |
| 18 ± 8 | 5.3 ± 5.9 | 1.7 ± 1.6 | aspulvinone M-CR [compound 8] |  |
|  | 14.8 ± 2.8 | 18.6 ± 8.8 | benzofuran [compound 12] |  |
